In assay [1] the test system is U1. In words: Induction of apoptosis in human U1 cells assessed as caspase-3 activation at 10 nM incubated for 24 hrs by flow cytometry. It counts as functional. Put shortly:
(§1)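 Cells fixed in 1% paraformaldehyde, permeabilized, stained 30 min on ice with anti-active caspase-3 mAb, and analysed by flow cytometry. Three independent experiments.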
(In general: Flow cytometry measures light scatter and fluorescence of single cells or particles in a stream.)

For assay [2], the system named is J-Lat 6.3. As to the kind of experiment: Induction of apoptosis in human J-Lat 6.3 cells assessed as caspase-3 activation at 10 nM incubated for 24 hrs by flow cytometry (reference value: 2.43%). It counts as functional. In short, it runs like this: as §1
The test system of assay [3] is U-937. In words: Induction of apoptosis in human U-937 cells assessed as caspase-3 activation at 10 nM incubated for 24 hrs by flow cytometry. The format is functional. Put shortly:
as §1

Assay [4] deals with J-Lat 6.3. In words: Induction of apoptosis in human J-Lat 6.3 cells assessed as caspase-3 activation at 10 nM incubated for 24 hrs by flow cytometry. The format is functional. Put shortly:
as §1

Assay [5] has as its target T1, Protein kinase C (PKC) (Homo sapiens) (UniProt O94806+P41743+P17252+P05129+Q05655+P05771+Q05513+Q02156+P24723+Q15139+Q04759). As to the kind of experiment: Induction of apoptosis in CCL19-induced human CD4+ T-cells infected with latent HIV-1 assessed as caspase-3 activation at 100 nM incubated for 48 hrs in presence of 2 uM ionomycin by incubated for 48 hrs by FACS. It counts as cell-based. To be noted: CD4+ T cell, filed as activator. Put shortly: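 Latency model: healthy-donor CD4+ T-cells given 100 nM CCL19 for 2 days, infected with HIV-1 NL4-3, kept 5 days in IL-2. Stimulated 2 days with 1 µM drug or 100 nM PMA plus 2 µM ionomycin. Cells fixed and permeabilized, co-stained with anti-p24 and anti-active caspase-3 mAbs; active caspase-3 read by flow cytometry separately in p24+ and p24− cells. Two donors.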

Assay [6] relates to ACH-2 cell line. As to the kind of experiment: Induction of apoptosis in human ACH-2 cells at 1 uM incubated for 48 hrs after pre-incubated for 2 hrs with 20 uM caspase inhibitor Q-VD-Oph by propidium iodide/annexin-V staining based flow cytometry. The format is functional, cell-based. In short, it runs like this:
(§2)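 ACH-2 or U1 cells pretreated 2 h with 20 µM pan-caspase inhibitor Q-VD-Oph, then exposed to 1 µM compound for 48 h. Annexin-V/PI staining by flow cytometry; apoptotic proportions compared with and without Q-VD-Oph. Mean ± S.D.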

Assay [7] deals with J-Lat 6.3 (Homo sapiens). In words: Induction of apoptosis in human J-Lat 6.3 cells at 1 uM incubated for 48 hrs after pre-incubated for 2 hrs with 20 uM caspase inhibitor Q-VD-Oph by propidium iodide/annexin-V staining based flow cytometry.
The subject of assay [8] is U1. As to the kind of experiment: Induction of apoptosis in human U1 cells assessed as caspase-3 activation at 10 nM incubated for 24 hrs by flow cytometry (reference value: 1.86%). The format is functional. Put shortly:
as §1

For assay [9], the system named is U1. In words: Induction of apoptosis in human U1 cells at 1 uM incubated for 48 hrs by propidium iodide/annexin-V staining based flow cytometry (reference value: 3.16%). It counts as functional.
In assay [10] the test system is Jurkat. As to the kind of experiment: Induction of apoptosis in human Jurkat cells assessed as caspase-3 activation at 10 nM incubated for 24 hrs by flow cytometry. It counts as functional. Put shortly: as §1
Assay [11] relates to J-Lat 6.3. As to the kind of experiment: Induction of apoptosis in human J-Lat 6.3 cells at 1 uM incubated for 48 hrs by propidium iodide/annexin-V staining based flow cytometry (reference value: 3.16%). The format is functional.
Assay [12] deals with U1. As to the kind of experiment: Induction of apoptosis in human U1 cells at 1 uM incubated for 48 hrs after pre-incubated for 2 hrs with 20 uM caspase inhibitor Q-VD-Oph by propidium iodide/annexin-V staining based flow cytometry. The format is functional, cell-based. In short, it runs like this:
as §2

The subject of assay [13] is ACH-2 cell line. In words: Induction of apoptosis in human ACH-2 cells at 1 uM incubated for 48 hrs by propidium iodide/annexin-V staining based flow cytometry (reference value: 3.16%). It counts as functional.
Assay [14] can be described thus: Induction of apoptosis in human CEM A3.01 cells assessed as caspase-3 activation at 10 nM incubated for 24 hrs by flow cytometry. It counts as functional. Put shortly: as §1
The subject of assay [15] is ACH-2 cell line. In words: Induction of apoptosis in human ACH-2 cells assessed as cleaved-PARP level at 10 nM incubated for 24 hrs by flow cytometry (reference value: 1.64%). The format is functional. Put shortly:
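Cells fixed, permeabilized, stained on ice with anti-cleaved PARP (Asp-214) mAb; % cleaved-PARP cells by flow cytometry. Means ± S.D. of three independent experiments.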

For assay [16], the system named is ACH-2 cell line. As to the kind of experiment: Induction of apoptosis in human ACH-2 cells assessed as caspase-3 activation at 10 nM incubated for 24 hrs by flow cytometry. The format is functional. Put shortly: as §1
Assay [17] addresses T1, Protein kinase C (PKC) (Homo sapiens). As to the kind of experiment: Activation of PKC in CCL19-induced human CD4+ T-cells infected with latent HIV-1 assessed as reversal of HIV-1 latency by measuring increase in p24 antigen level at 100 nM incubated for 48 hrs in presence of 2 uM ionomycin by chemiluminescent enzyme immunoassay. The format is cell-based. The following applies: CD4+ T cell, filed as activator.

The target is the same in assay [18]. In words: Activation of PKC in CCL19-induced human CD4+ T-cells infected with latent HIV-1 assessed as reversal of HIV-1 latency by measuring increase in p24 antigen level at 2 uM incubated for 48 hrs in presence of 100 nM PMA by chemiluminescent enzyme immunoassay. The following applies: CD4+ T cell, filed as activator. It counts as cell-based.

Calls of active or inactive are those of the source. The rule behind the calls is not given here.

As to `CCCCCCCCCCCCCC(=O)O[C@@H]1[C@@H](C)[C@@]2(O)[C@@H](C=C(CO)C[C@]3(O)C(=O)C(C)=C[C@@H]23)[C@@H]2C(C)(C)[C@]12OC(C)=O` [PHORBOL MYRISTATE ACETATE], the Activity in assay [1] came out at 33.6%; in [2], 19.9%; in [3], 1.02%; in assay [4], 12.9%; in [8], 8.06%; in [9], 28.7%. For the same compound, the Activity in [10] is 2.03%; in assay [11] it was 15.2%; in assay [13], 40.3%; in assay [14], 2.39%; in assay [15], 21.7%; in assay [16], 27%. The result in [5] and in assay [17] was Active. Moreover, the result in assay [6], in assay [7] and in assay [12] was inactive.
For the compound `C[C@H](CCC(=O)O)C[C@H](C)C[C@H](C)C(=O)/C=C(\O)[C@H](C)C[C@H](C)C/C=C/[C@@H](C)[C@@H](O)[C@@H](C)[C@@H](O)C[C@@H]1CC[C@@](C)([C@H]2CC[C@@](C)([C@@H](C)O)O2)O1`, the outcome in assay [18] was Active.

Source of the values: ChEMBL document CHEMBL5674882, “Benzolactam-related compounds promote apoptosis of HIV-infected human cells via protein kinase C-induced HIV latency reversal” (J Biol Chem, 2019).
